Data set [1] has as its system CHO. As to the kind of experiment: Agonist activity at rat KCNQ3 A278T mutant expressed in CHO cells assessed as amplitude change of outward current at 0.1 uM by patch clamp method. Type of data set: cell-based. The conditions noted are these: filed as agonist. The gist of the method:
(§1)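 Whole-cell patch clamp at room temperature on CHO cells (DMEM/F12, 10% FBS) transiently co-transfected with EGFP and hKCNQ1, rKCNQ2, rKCNQ3 A278T, hKCNQ4 or hKCNQ5; KCNQ2/3 at 1:1 cDNA ratio. Pipette solution 145 mM KCl, 5 mM MgATP, pH 7.3; bath 140 mM NaCl, 5 mM KCl, pH 7.4, under perfusion. V1/2 from Boltzmann fits; I/I0 is current amplitude with versus without compound; n = 4−6.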
(In patch-clamp work, channel activity is measured electrically.)

The nature of data set [2]: Metabolic stability in human liver microsomes assessed as intrinsic clearance. The data set is classed as ADME, Microsome. Conditions: read-out: CLH. On the technique in general: Microsomes from liver hold many membrane-bound enzymes, among them those of drug oxidation.
The nature of data set [3]: Ratio of AUC(0 to t) in Kunming mouse brain to plasma at 5 mg/kg, po measured upto 24 hrs by LC-MS/MS method. The data set is classed as ADME, organism-based. Conditions: brain and plasma. The gist of the method: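 Male KM mice (18−24 g) fasted 12 h before and 2 h after dosing, given 5 mg/kg orally in 5% DMSO/5% Tween 80/90% normal saline (n = 3 per time point). Aortic blood taken at 0.25–24 h and whole brain collected. Acetonitrile extraction with internal standard, then LC−MS/MS. Bioavailability calculated against the 2 mg/kg i.v. arm.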

Another data set concerns the target Cytochrome P450 1A2 (Homo sapiens, UniProt P05177). As to the kind of experiment: Time dependent inhibition of human liver microsome CYP1A2 preincubated for 0.5 hrs in absence of NADPH followed by substrate addition by LC-MS/MS method. The data set is classed as ADME, microsomes. The gist of the method:
(§2)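 Human liver microsomes preincubated 0.5 h with 0.10–50 μM test compound, with or without NADPH, then CYP-specific probe substrate added and incubation continued. Metabolite measured by LC-MS/MS; % activity remaining relative to no-compound control; IC50 fitted by Probit model. For CYP3A4, midazolam 1′-hydroxylation and testosterone 6β-hydroxylation were read separately.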

Data set [4] in a line: Neurotoxicity in Kunming mouse assessed as motor impairment rate at 90 mg/kg, po after 1 hr by rotarod test. Type of data set: toxicity, organism-based. The conditions noted are these: in vivo. The gist of the method:
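Male KM mice dosed intragastrically with compound freshly suspended in 0.5% CMC-Na. Rotarod performance scored 1 h after dosing as the fraction of animals showing motor impairment. Fisher's exact test versus vehicle; TD50 from nonlinear dose−response fit.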
On the technique in general: In the rotarod test animals must keep their balance on a rotating rod.

For the next data set, the target named is Cytochrome P450 2B6 (Homo sapiens, UniProt P20813). The data set is described as follows: Time dependent inhibition of human liver microsome CYP2B6 preincubated for 0.5 hrs in presence of NADPH followed by substrate addition by LC-MS/MS method. Type of data set: ADME, microsomes. Summed up: as §2
The target of data set [5] is T1, Potassium voltage-gated channel subfamily KQT member 2/member 3 (Rattus norvegicus) (UniProt O88943+O88944). As to the kind of experiment: Agonist activity at rat KCNQ2/3 channel expressed in CHO cells assessed as shift of half voltage of maximal activation at 0.1 uM by patch clamp method. Type of data set: cell-based. The conditions noted are these: filed as agonist. Summed up: as §1

Data set [6] has as its target Potassium voltage-gated channel subfamily KQT member 5 (Homo sapiens) (UniProt Q9NR82). The data set is described as follows: Agonist activity at human KCNQ5 channel expressed in CHO cells assessed as shift of half voltage of maximal activation at 0.1 uM by patch clamp method. Conditions: filed as agonist. Type of data set: cell-based. Summed up: as §1
The target of a further data set is CYP1A2 (Homo sapiens, UniProt P05177). As to the kind of experiment: Ratio of IC50 for human liver microsome CYP1A2 in absence of NADPH to IC50 for human liver microsome CYP1A2 in presence of NADPH. The conditions noted are these: liver microsomes, read-out: Ratio IC50.
A further data set addresses CYP2C9 (Homo sapiens, UniProt P11712). The data set is described as follows: Ratio of IC50 for human liver microsome CYP2C9 in absence of NADPH to IC50 for human liver microsome CYP2C9 in presence of NADPH. Conditions: liver microsomes, read-out: Ratio IC50.
A short description of data set [7]: AUC(0 to t) in Kunming mouse plasma at 5 mg/kg, po measured upto 24 hrs by LC-MS/MS method. Details: dose 5 mg/kg, time < 24 hrs, route po. Type of data set: ADME, organism-based. The gist of the method: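 KM male mice (18−24 g), fasted 12 h before and 2 h after dosing. HN37 given orally at 5 mg/kg in 5% DMSO/5% Tween 80/90% saline, or iv at 2 mg/kg after dilution in saline with 1% Tween 80; n = 3 per time point. Blood sampled 0.25–24 h (from 0.083 h after iv); whole brain taken after oral dosing. Plasma and brain extracted with acetonitrile, quantified by LC−MS/MS; AUC0−t by trapezoidal method.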

The nature of data set [8]: Tmax in Sprague-Dawley rat at 6 mg/kg, po measured upto 24 hrs by LC-MS/MS method. Conditions: in vivo. The data set is classed as ADME, organism-based. Summed up:
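Male SD rats (180–220 g) dosed orally at 2, 6 and 20 mg/kg, handled like the mice: fasting, 5% DMSO/5% Tween 80/saline vehicle, acetonitrile extraction, LC-MS/MS of plasma. In a separate set at 6 mg/kg p.o., blood and brain were sampled together.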

In another data set the target is CYP2C8 (Homo sapiens, UniProt P10632). As to the kind of experiment: Inhibition of human liver microsome CYP2C8 at 0.10 to 50 uM preincubated with NADPH for 0.5 hrs followed by substrate addition by LC-MS/MS method relative to control. The data set is classed as ADME. Conditions: liver microsomes, dose 0.1-50 µM.
Data set [9] concerns CHO. As to the kind of experiment: Agonist activity at rat KCNQ3 A278T mutant expressed in CHO cells assessed as amplitude change of outward current at 10 uM by patch clamp method. The conditions noted are these: filed as agonist. The data set is classed as cell-based. Summed up: as §1
For data set [10], the target named is T2, Potassium voltage-gated channel subfamily KQT member 1 (Homo sapiens, UniProt P51787).
T2 sequence (P51787 whole entry): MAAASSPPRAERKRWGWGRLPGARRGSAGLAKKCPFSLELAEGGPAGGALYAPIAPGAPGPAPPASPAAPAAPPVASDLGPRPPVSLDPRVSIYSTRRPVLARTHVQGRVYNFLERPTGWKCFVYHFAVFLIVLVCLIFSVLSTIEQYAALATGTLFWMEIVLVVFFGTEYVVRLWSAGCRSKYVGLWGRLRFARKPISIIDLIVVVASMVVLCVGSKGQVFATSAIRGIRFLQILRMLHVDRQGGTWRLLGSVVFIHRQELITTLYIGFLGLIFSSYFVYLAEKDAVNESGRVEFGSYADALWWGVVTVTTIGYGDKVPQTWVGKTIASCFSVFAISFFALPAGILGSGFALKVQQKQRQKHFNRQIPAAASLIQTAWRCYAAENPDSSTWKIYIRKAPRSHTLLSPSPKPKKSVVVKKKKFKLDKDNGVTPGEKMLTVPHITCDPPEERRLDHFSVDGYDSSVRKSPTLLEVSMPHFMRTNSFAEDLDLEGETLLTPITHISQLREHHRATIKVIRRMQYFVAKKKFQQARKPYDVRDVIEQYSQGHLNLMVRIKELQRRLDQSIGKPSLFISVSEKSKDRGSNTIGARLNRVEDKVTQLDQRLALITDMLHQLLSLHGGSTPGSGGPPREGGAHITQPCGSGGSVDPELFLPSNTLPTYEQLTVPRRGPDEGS
As to the kind of experiment: Agonist activity at human KCNQ1 channel expressed in CHO cells assessed as shift of half voltage of maximal activation at 10 uM by patch clamp method. Type of data set: cell-based. The gist of the method:
as §1

The target of data set [11] is Potassium voltage-gated channel subfamily KQT member 5 (Homo sapiens) (UniProt Q9NR82). As to the kind of experiment: Agonist activity at human KCNQ5 channel expressed in CHO cells assessed as amplitude change of outward current at 10 uM by patch clamp method. The data set is classed as cell-based. Conditions: filed as agonist. Summed up:
as §1

The target in data set [12] is T1, Potassium voltage-gated channel subfamily KQT member 2/member 3 (Rattus norvegicus). The data set is described as follows: Agonist activity at rat KCNQ2/3 channel expressed in CHO cells assessed as shift of half voltage of maximal activation at 10 uM by patch clamp method. Type of data set: cell-based. Conditions: filed as agonist. Summed up: as §1

SMILES strings stand for the structures.

Usually Kp stands for the ratio of the level in a tissue or fluid to that in plasma or blood. The term IC50 denotes the concentration at which inhibition is half-maximal. By AUC(0-t) is commonly meant exposure summed from dosing to a finite time, without extrapolation to infinity. By Tmax is commonly meant the time from dosing to the highest level. The inhibition is how much of the control response was suppressed. A higher inhibition goes with strong suppression.

Potassium voltage-gated channel subfamily KQT member 5 (Homo sapiens), sequence (Q9NR82 whole entry): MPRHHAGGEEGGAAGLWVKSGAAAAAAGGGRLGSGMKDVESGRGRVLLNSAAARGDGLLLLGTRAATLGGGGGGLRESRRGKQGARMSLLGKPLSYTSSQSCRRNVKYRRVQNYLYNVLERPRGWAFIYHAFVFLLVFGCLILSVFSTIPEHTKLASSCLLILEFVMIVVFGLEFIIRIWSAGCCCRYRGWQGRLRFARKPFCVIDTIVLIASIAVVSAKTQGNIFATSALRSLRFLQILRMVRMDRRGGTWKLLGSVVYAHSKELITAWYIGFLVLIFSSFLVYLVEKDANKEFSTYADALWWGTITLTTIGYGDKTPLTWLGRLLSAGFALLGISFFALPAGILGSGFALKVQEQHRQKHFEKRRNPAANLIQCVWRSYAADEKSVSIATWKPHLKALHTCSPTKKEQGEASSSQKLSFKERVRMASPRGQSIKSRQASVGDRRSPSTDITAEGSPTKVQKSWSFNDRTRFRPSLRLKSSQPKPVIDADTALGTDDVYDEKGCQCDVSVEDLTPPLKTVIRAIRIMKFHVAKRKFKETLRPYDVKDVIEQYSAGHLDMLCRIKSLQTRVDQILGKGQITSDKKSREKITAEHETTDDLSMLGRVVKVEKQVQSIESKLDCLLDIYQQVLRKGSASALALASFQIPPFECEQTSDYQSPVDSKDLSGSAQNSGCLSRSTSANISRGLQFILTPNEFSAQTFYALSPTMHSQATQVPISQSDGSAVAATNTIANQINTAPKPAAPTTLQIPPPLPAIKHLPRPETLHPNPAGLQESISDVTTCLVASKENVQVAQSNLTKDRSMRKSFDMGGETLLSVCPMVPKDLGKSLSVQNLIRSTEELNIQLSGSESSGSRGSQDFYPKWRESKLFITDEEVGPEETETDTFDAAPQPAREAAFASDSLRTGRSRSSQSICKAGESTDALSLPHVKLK
CYP2C9, sequence (P11712 whole entry): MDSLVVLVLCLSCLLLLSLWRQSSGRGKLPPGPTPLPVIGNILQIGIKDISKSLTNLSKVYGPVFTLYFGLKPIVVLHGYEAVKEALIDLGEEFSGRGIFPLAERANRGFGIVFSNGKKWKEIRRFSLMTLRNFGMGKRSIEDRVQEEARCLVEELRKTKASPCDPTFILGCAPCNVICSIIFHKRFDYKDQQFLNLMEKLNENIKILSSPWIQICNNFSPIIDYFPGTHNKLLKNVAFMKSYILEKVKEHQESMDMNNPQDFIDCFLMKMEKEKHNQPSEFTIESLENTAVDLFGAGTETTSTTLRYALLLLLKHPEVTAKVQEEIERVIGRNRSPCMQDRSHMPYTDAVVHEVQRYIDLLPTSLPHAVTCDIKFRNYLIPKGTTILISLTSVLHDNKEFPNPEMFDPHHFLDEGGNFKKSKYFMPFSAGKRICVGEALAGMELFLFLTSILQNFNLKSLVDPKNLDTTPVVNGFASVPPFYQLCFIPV
Cytochrome P450 1A2, sequence (P05177 whole entry): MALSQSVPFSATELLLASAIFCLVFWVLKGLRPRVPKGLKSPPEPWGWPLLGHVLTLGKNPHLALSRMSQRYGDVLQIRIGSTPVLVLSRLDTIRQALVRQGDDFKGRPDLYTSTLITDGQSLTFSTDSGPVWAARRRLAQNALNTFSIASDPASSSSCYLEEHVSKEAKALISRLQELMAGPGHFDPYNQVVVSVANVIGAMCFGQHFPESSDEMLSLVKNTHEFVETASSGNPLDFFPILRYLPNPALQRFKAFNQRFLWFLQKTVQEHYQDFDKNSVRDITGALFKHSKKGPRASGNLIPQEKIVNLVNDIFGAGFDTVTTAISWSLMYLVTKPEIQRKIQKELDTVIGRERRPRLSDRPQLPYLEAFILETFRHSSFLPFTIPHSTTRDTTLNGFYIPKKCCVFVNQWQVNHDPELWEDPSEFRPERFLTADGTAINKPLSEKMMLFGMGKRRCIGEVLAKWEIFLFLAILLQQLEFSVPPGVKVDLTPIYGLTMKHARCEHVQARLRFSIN
CYP1A2, sequence (P05177 whole entry): as above
CYP2C8, sequence (P10632 whole entry): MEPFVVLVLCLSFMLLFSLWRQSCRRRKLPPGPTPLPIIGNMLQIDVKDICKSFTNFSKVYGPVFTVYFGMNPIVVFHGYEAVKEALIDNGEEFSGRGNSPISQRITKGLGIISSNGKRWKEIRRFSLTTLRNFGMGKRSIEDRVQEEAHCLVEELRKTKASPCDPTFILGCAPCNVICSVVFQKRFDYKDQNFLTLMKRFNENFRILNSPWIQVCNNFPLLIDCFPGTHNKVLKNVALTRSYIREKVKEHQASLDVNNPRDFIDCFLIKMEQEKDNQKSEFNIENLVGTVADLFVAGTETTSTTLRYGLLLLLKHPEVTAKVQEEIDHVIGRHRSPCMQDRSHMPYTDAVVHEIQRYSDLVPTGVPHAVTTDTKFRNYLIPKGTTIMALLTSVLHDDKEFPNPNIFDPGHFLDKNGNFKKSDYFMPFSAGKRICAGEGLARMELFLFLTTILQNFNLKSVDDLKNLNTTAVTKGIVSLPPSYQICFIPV
Cytochrome P450 2B6, sequence (P20813 whole entry): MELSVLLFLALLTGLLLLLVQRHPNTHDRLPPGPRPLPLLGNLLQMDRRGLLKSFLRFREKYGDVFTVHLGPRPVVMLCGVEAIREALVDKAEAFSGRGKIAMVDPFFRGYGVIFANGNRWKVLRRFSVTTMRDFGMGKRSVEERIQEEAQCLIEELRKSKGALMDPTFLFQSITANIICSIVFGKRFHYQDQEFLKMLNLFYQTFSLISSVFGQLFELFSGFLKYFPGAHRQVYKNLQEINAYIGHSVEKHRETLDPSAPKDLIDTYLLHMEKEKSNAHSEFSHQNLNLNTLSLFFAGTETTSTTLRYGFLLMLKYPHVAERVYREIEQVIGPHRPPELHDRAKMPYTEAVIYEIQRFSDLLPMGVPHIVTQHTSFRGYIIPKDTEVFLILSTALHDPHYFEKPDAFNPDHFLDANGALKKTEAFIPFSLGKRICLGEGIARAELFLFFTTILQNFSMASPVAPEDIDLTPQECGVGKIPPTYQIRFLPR

As to `C#CCN(Cc1ccc(F)cc1)c1cc(C)c(NC(=O)OC)c(C)c1`, the Activity is 2.1 with CHO [1], 62.5% in [4], -60.2 mV in [5] and -9.03 mV in data set [6]. Also, in data set [2], the CLint scaled was determined as 62.7 mL/min/kg. For the same molecule, the Kp at 24 h in [3] came out at 2.23. The figures for the IC50 against Cytochrome P450 1A2 and on Cytochrome P450 2B6 were 142 µM and 5.76 µM, respectively. Besides, the IC50 shift on CYP1A2 is greater than 1.5; on CYP2C9 it was less than 1.5. Besides, the AUC(0-t) at 24 h in data set [7] was 321 ng·h/mL. Also, in [8], the Tmax amounted to 40.2 min. Moreover, the inhibition at 0.5 h, up to 50 µM against CYP2C8 was less than 25%.
For the molecule `CCOC(=O)Nc1ccc(NCc2ccc(F)cc2)cc1N` [EZOGABINE], the Activity in the data set with CHO [9] is 2.46; in [10], -8.03 mV; in [11] it was 3.04; in data set [12], -34.3 mV.

These data come from ChEMBL document CHEMBL5149984, “Discovery of HN37 as a Potent and Chemically Stable Antiepileptic Drug Candidate” (J Med Chem, 2021).
